High-throughput results from PubChem BioAssay.
Compounds with a hit are over-represented: about 2.1% of the library has one in this group of screens.
VIM-2 inh: blocks Pseudomonas aeruginosa VIM-2 metallo-beta-lactamase; purified VIM-2, nitrocefin hydrolysis, epi-absorbance fluorescence; inhibition, % at 5.6 µM; hit rate 0.89% among 290,000; AID 1527;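 active = inhibition above the mean of all tested compounds plus 3 SD, cutoff set per screening run, cut at about 7.5% in these data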;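 note: red hydrolysis product quenches plate fluorescence so inhibitors raise well fluorescence; 0% = enzyme with DMSO and 100% = DMSO without enzyme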
IMP-1 inhibitor: blocks Pseudomonas aeruginosa IMP-1 metallo-beta-lactamase; inhibition, % at 5.6 µM; purified IMP-1, nitrocefin hydrolysis, epi-absorbance fluorescence; hit rate 0.45% among 290,000;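 active = inhibition above the mean plus 3 SD of all compounds in the same screening run, cut at about 4.5% in these data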;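 note: 0% = IMP-1 with DMSO and 100% = DMSO wells lacking enzyme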
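System – purified recombinant IMP-1 beta-lactamase · Input – IMP-1 dispensed at 0.2 nM · Timing – 15 min preincubation plus 25 min reaction at 25 °C · Signal – Epi-absorbance fluorescence, 480 nm excitation, 530 nm emission · Measure – percent IMP-1 inhibition derived from blank-referenced optical density · Controls – Enzyme-plus-DMSO low control, enzyme-free DMSO high control · Replication – singlicate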
CRFR2-BP ag: CRF-BP/CRF-R2 complex agonism | HEK293 CRF-R2/CRF-BP, calcium dye fluorescence (FLIPR); percent of saturating CRF peptide response | activation, % at 13.2 µM | hit rate 0.46% among 350,000 | AID 588473;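 active = activation of at least 50%, plus an integration ratio under a set limit after plate pattern correction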;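 note: plate controls were neutral control wells without compound for no effect and CRF at EC100 for full effect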
CRFR2-BP antag: blocks CRF-induced signaling of the CRF-BP/CRF-R2 complex. HEK293 CRF-R2/CRF-BP, CRF-induced calcium fluorescence. inhibition, % at 11.8 µM. hit rate 0.59% among 350,000;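 active = inhibition of the ligand-induced calcium signal above about 50% at the single tested concentration, limit read from the data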
TRPML3 agonist: agonists of human TRPML3 channel; Q8TDD5; HEK293 TRPML3-YFP, Fluo-8 calcium fluorescence; 100% = the carbachol control signal; activation, % at 3 µM; hit rate 0.29% among 220,000; AID 1448;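 active = activation above its plate's cutoff, the mean activation of the plate's test wells plus 3 SD, cut at about 12% in these data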;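 note: 0% = DMSO only wells and 100% = carbachol wells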
Target sequence (Q8TDD5 whole entry, looked up): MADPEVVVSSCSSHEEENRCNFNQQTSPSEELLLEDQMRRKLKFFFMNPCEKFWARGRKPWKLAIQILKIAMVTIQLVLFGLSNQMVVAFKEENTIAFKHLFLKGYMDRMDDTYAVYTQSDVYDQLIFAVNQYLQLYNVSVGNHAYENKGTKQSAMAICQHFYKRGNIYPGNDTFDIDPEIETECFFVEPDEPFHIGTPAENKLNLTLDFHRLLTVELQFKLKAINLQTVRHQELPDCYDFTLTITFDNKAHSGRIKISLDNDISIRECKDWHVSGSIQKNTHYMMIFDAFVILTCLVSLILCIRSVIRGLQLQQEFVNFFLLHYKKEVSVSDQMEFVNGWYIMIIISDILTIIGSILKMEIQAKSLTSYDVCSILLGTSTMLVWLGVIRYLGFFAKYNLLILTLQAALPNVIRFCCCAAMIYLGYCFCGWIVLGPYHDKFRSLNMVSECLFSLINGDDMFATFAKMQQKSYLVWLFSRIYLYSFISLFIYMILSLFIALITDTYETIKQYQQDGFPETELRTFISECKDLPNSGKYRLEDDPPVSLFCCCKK
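Material: HEK293 cells stably carrying human TRPML3-YFP; compound dosing: single dose, 3 µM final nominal compound, 0.3% DMSO final; incubation: 1-h 37 °C dye load, 5-s basal, 120-s post-compound reads; technique: Fluo-8 intracellular calcium fluorescence, excitation 470-495 nm, emission 515-575 nm; read-out basis: percent activation from peak-to-basal fluorescence ratio, scaled between DMSO and carbachol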
TRPN1 ag: activates the zebrafish TRPN1 channel; HEK293 zebrafish TRPN1-YFP, Fluo-8 calcium fluorescence; 100% = response to 87 µM carbachol; activation, % at 3 µM; hit rate 0.18% among 220,000; AID 1424;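 active = activation above its plate's cutoff, the mean activation of test wells on that plate plus 3 SD, cut at about 19% in these data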;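 note: 0% = DMSO alone and 100% = 87 µM carbachol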
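Material: zebrafish TRPN1-YFP in HEK293 cells; Doses: single test compound dose, 3 µM nominal, 0.3% DMSO; Timing: dye loading 1 h at 37 °C, then 30 min room temperature; Technique: intracellular calcium fluorescence with Fluo-8; Benchmarks: high carbachol 87 µM, low DMSO alone.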
Numbers without * were called inactive; nt = not tested or not shown.

SMILES	VIM-2 inh	IMP-1 inhibitor	CRFR2-BP ag	CRFR2-BP antag	TRPML3 agonist	TRPN1 ag
Cn1c2ccccc2c(=O)c2cc(NCCCN3CCOCC3)ccc21	nt	nt	-0.6	3.1	nt	nt
COCCCNc1nc(N)c([N+](=O)[O-])c(Nc2cc(OC)ccc2OC)n1	-1.1	-2.9	-1.2	-38.5	0.0	-0.2
c1ccc(-c2nnc3sc(-c4ccncc4)nn23)cc1	9.0*	-2.8	-1.8	-14.2	0.2	0.8
C=CCSc1nnc(NC(=O)c2c(CC)noc2C)s1	nt	nt	0.2	-0.1	nt	nt
CC(=O)Nc1ccc(NC(=O)C(C)OC(=O)C2CCCC2)cc1 (centres undefined)	nt	nt	-1.5	0.9	nt	nt
Cc1cc(NC(=O)C(C)C)ncc1NC(=O)CCc1ccccc1	0.4	-1.1	141.0*	-126.0	0.4	1.4
CCOC(=O)c1nnn(-c2nonc2N)c1CN(C)C1CCCCC1	-1.4	-2.2	-2.5	60.1*	-0.4	0.8
O=C1CCSc2c1ccc1ccccc21	nt	nt	-3.4	60.9*	nt	nt
COc1ccc(/C=C2\SC(c3ccc(C)cc3)=NC2=O)cc1OC	6.1	1.0	132.2*	-136.6	1.7	2.9
Cc1cc(C2C(C#N)=C(N)SC(N)=C2C#N)c(C)s1	-1.8	-6.0	104.0*	-84.9	1.8	2.0
COc1ccc(/C=C(\NC(=O)c2ccccc2)C(=O)N2CCC(C)CC2)cc1	nt	nt	-0.5	-9.1	nt	nt
CCOC(=O)c1cc(-c2ccc(N3CCOCC3)cc2)nn1-c1ccccc1	-3.0	-2.9	-4.3	10.8	-0.8	0.0
O=C(Nc1cc(S(=O)(=O)N2CCCCC2)ccc1Cl)c1ccccc1NS(=O)(=O)c1ccc(F)cc1	-5.7	-1.2	47.2	107.7*	13.4*	19.4*
C=CCSc1nnc(C)c(/C=C/Nc2ccc(Cl)cc2)n1	-0.6	-1.0	113.6*	-196.3	0.4	-0.1
CC(=O)NC1=NN(C(C)=O)C(C)(c2ccccn2)S1 (centres undefined)	-1.1	-0.4	7.0	52.1*	0.8	1.6
COC(=O)CSc1nc2nc(-c3cccs3)cc(C(F)(F)F)c2c(=O)[nH]1	11.9*	-0.4	-4.0	10.0	nt	nt
CCOC(=O)CCN(Cc1ccccc1)S(=O)(=O)c1csc(C(N)=O)c1	0.2	1.6	-0.7	-21.0	nt	nt
CN(C)c1ccc(C=C2SC(=S)N(Cc3ccco3)C2=O)cc1	nt	nt	169.0*	-128.9	nt	nt
Cc1cccn2c(=O)c3cc(C(=O)NCCN4CCOCC4)c(=N)n(Cc4ccc(F)cc4)c3nc12	6.1	-1.2	-0.8	7.9	nt	nt
CCOc1ccc(C(=O)CN2C(=O)NC3(CCCc4ccccc43)C2=O)cc1 (centres undefined)	nt	nt	-2.2	2.1	nt	nt
CCN1CCCc2cc(CN(CCN3CCOCC3)C(=S)Nc3ccc(OC)c(Cl)c3)ccc21	-1.3	-2.1	-0.3	6.9	0.6	0.5
CC(=O)c1ccc(NC(=S)NC(=O)Cc2ccc(Cl)cc2)cc1	-2.2	-1.8	75.5*	-58.8	nt	nt
COc1cc(/C=N/NC(=O)c2cc(-c3cccc(OC(C)C)c3)nc3ccccc23)ccc1O	nt	nt	-0.7	20.3	nt	nt
CCCc1cc(NCCOCCO)n2c(nc3ccccc32)c1C#N	nt	nt	0.1	13.8	nt	nt
Cc1cc(C(=O)COC(=O)c2ccccc2O)c(C)n1CC1CCCO1 (centres undefined)	nt	nt	-0.7	-0.7	nt	nt
SMILES	VIM-2 inh	IMP-1 inhibitor	CRFR2-BP ag	CRFR2-BP antag	TRPML3 agonist	TRPN1 ag
O=C(/C=C/c1ccccc1Cl)c1ccccc(=O)c1O	2.2	11.0*	12.8	-81.7	0.9	0.3
O=c1c([N+](=O)[O-])c(NC2CCCCC2)c2ccccc2n1-c1ccccc1	-1.3	-2.6	-4.0	57.5*	0.8	1.6
C=CCn1cc(/C=N/NC(=O)COc2cccc3cccnc23)c2ccccc21	9.3*	2.0	-3.4	8.9	0.1	-0.2
Cc1cc(C)n(CC(=O)n2c3c(c4ccccc42)CCCC3)n1	10.3*	-0.6	0.1	-15.8	0.4	-0.9
COc1cccc(C(=O)NC2CC3CCCC(C2)N3CC(=O)Nc2ccccc2)c1 (centres undefined)	-1.0	27.7*	-1.8	13.4	-1.3	-0.2
CCOC(=O)Nc1ccc(N2CCOCC2)c(S(=O)(=O)Nc2ccc(Cl)cc2)c1	nt	nt	-4.0	-16.4	nt	nt
CCOc1ccc(CCNC(=O)COC(=O)c2cccc(S(=O)(=O)N3CCCC3)c2)cc1OCC	nt	nt	-0.1	2.0	nt	nt
Cc1ccc2c(c1)c(N=Nc1cccc(C(=O)O)c1)c(O)n2C	-1.3	0.4	-4.6	-9.0	-0.2	0.2
Cc1cc(/C=C2\SC(=S)N(Cc3ccco3)C2=O)c(C)n1-c1ccccc1	0.0	0.7	28.2	-24.7	1.6	2.2
CC(=O)c1cccc(NC(=O)C2CCCN2S(=O)(=O)c2ccccc2C(F)(F)F)c1 (centres undefined)	nt	nt	-0.9	18.7	nt	nt
CC(C)C(=O)Nc1c(-c2cccs2)c(=O)c2ccccc2n1C	-2.5	-0.8	-0.5	-0.4	0.3	-0.2
CC(C)Sc1nc2ccccc2n2cnnc12	10.6*	-1.6	-1.6	10.5	nt	nt
O=C(Nc1cc(S(=O)(=O)N2CCCCC2)ccc1O)c1ccccc1NS(=O)(=O)c1ccc(F)cc1	-3.1	-5.5	71.5*	7.9	1.1	1.1
COc1ccccc1C1NC(=O)NC(C)=C1C(=O)Nc1cccc(C)c1C (centres undefined)	-0.3	5.0*	0.3	1.4	0.0	-0.7
O=C(C[N+]12CC[N+](CC(=O)c3ccc(F)cc3)(CC1)CC2)c1ccc(F)cc1	-1.1	-1.0	-1.4	-2.3	nt	nt
O=C(CSc1nnnn1-c1ccccc1)NCCCN1CCCC1=O	nt	nt	2.6	57.2*	nt	nt
CN1CCN(C(=O)/C(=C\c2cccnc2)NC(=O)c2cccc(Br)c2)CC1	-4.0	-3.4	-0.8	-1.6	nt	nt
CC1C/C(=C/c2cccs2)C(=O)/C(=C/c2cccs2)C1 (centres undefined)	3.0	-0.9	1.7	0.7	0.9	0.8
O=C(Cc1cccs1)Nc1nc2c(ccc3ccccc32)s1	-3.6	-3.2	8.1	53.2*	0.4	-1.1
COc1ccc(C#Cc2c(-c3ccccc3)n(C)c3ccccc23)cc1	nt	nt	-3.2	-1.9	nt	nt
CCCc1cc(=O)oc2c3c(c(Cl)cc12)OCN(CCCO)C3	4.5	10.1*	nt	nt	nt	nt
